PubChem BioAssay AID540295 (The Scripps Research Institute Molecular Screening Center, 2011)
About 1,700 (0.47%) of roughly 360,000 compounds were called active. What follows is part of a selection rich in actives, with near analogues and random picks from the rest. Values without a mark were called inactive.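 How the source made its calls: active means inhibition above its plate's cutoff, the mean of tested wells on that plate plus 3 SD (cut at about 29% in these data); inactive means the rest.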

Each molecule was assayed against Melanocortin receptor 4 (Homo sapiens) (UniProt P32245) (assay: MC4R antagonists of cAMP signaling, primary screen, cell-based, TR-FRET, antagonist arm of biased-ligand search (AID 540295;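 further: 0% = Melanotan II alone and 100% = Melanotan II plus saturating MCL0020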)). Settings: MC4R-expressing cells, MTII-stimulated cAMP, LANCE TR-FRET; at 6.5 µM; stronger effect = higher value.
Melanocortin receptor 4 (Homo sapiens), sequence (P32245 whole entry, looked up): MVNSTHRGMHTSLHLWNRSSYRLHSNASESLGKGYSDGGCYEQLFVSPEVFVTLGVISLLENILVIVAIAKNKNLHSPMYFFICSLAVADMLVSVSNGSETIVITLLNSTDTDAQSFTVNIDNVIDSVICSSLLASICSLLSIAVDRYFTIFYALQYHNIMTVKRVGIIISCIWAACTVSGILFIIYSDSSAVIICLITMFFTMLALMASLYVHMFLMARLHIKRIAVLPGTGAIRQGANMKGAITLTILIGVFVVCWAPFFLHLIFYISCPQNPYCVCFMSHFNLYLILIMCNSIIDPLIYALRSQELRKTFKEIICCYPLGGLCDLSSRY
In short: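 Material – human MC4R-expressing U2OS cells · Repeats – no replicates · Detection – TR-FRET with Eu-cAMP and labeled anti-cAMP, 671 nm · Times – compound 30 min, challenge 1 h, detection 1 h · Compound – single nominal compound dose of 6.5 µM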
In the case of `O=C(COc1ccc(-n2cnnn2)cc1)Nc1ccccc1Cl`, the inhibition is reported as -4.5%. `CCN(CC(=O)NCCCN1CCOCC1)S(=O)(=O)c1cc(Cl)ccc1Cl` was tested, and the inhibition was 30.2% (active). `Cc1c(CCC(=O)O)c(=O)oc2c(C)c(OCc3ccccc3Cl)ccc12` was tested, and the inhibition was 17.1%. For `COc1cccc(OCC(=O)NCCS(=O)(=O)N2CCN(c3ccccc3)CC2)c1`, the inhibition was 1.47%. For `CCCCCOC(=O)C1=C(C)Nc2nnnn2C1c1ccc(OC)c(OC)c1OC` (stereo unspecified), the inhibition was 12.4%. `CCOc1ccc(OCC(=O)Nc2c3c(nn2C(C)(C)C)CS(=O)(=O)C3)cc1` gave an inhibition of 1.77%. `COc1ccc(CCNC(=O)CCCCCNC(=O)N2CCn3c2nc2ccccc23)cc1OC` gave an inhibition of 2.13%. Molecule `COc1cc(C(=O)N2CCOC23CCN(Cc2ccccc2)CC3)cc(OC)c1OC` has an inhibition of 0.19%. In the case of `O=C(COC(=O)Cn1cnc2ccccc2c1=O)NCC12CC3CC(CC(C3)C1)C2`, the inhibition is reported as 29.2% (active). For `COCC(C)NC(=O)c1ccc(-n2nc(C(F)(F)F)cc2-c2cccs2)cc1` (stereo unspecified), the inhibition was 11.7%. `CC(=O)Nc1cccc(-c2cc(NC(C)=O)c3ncc(-c4ccccc4)n3c2)c1` showed an inhibition of 9.96%. `Cc1ccccc1-n1nnnc1SCCCC(=O)c1ccc(F)cc1` was tested, and the inhibition was 0.07%. `COc1ccc(N2C(=O)CC(N3CCC(C(N)=O)CC3)C2=O)cc1` (stereo unspecified) gave an inhibition of 5.05%. In the case of `CCOC(=O)CSc1nc(N2CCOCC2)c2c(c1C#N)CC(C(C)C)OC2` (stereo unspecified), the inhibition is reported as 28.7% (active). `CN(CC(=O)NC1CCCC1)S(=O)(=O)c1cnc[nH]1` was tested, and the inhibition was -1.7%. Molecule `CSc1nnc2c(n1)OC(c1ccsc1)N(C(C)=O)c1ccccc1-2` (stereo unspecified) has an inhibition of 3.07%. Work on `O=C(CCNC(=O)C1CCN(S(=O)(=O)c2ccccc2)CC1)NC1CC1` yielded an inhibition of 8.45%. In the case of `O=C(Cc1ccccc1)Nc1c(C(=O)N2CCCCCC2)cnn1-c1ccccc1`, the inhibition is reported as 1.13%. With `CCOc1ccc(N(C(=O)c2snc(C(N)=O)c2N)C(C(=O)NCC2CCCO2)c2c[nH]c3ccccc23)cc1` (stereo unspecified) the inhibition was 12.3%. `C[C@@H](NC(=O)c1nc[nH]c1C(=O)N1CCN(C(=O)OC(C)(C)C)CC1)c1ccccc1` was tested, and the inhibition was 15.2%. `CCc1nc2c(OCCOc3ccccc3)cccn2c1N(C)C(=O)c1cccs1` was tested, and the inhibition was -6.4%. For `COc1cccc(NC(=O)c2ccccc2N(Cc2ccccc2)S(C)(=O)=O)c1`, the inhibition was 4.09%. In the case of `O=C(Nc1nn(Cc2ccccc2F)cc1Br)c1cccs1`, the inhibition is reported as 11.3%. With `O=C(Cn1nnc2ccccc2c1=O)Nc1cc(C(F)(F)F)ccc1N1CCOCC1` the inhibition was 30.3% (active). `O=C(Nc1cc(C(F)(F)F)ccc1Cl)c1cc2nc3c(c(C(F)(F)F)n2n1)CCCC3` was tested, and the inhibition was 2.12%. In the case of `CC1(C)Cc2ccccc2-c2[nH]c(=S)[nH]c(=O)c21`, the inhibition is reported as 31.3% (active). For `O=C(N/N=C\c1ccc(-c2ccc(Cl)c(Cl)c2)o1)C(=O)N1CCCC1`, the inhibition was 4.11%. For `Brc1ccc(CN2CC[C@H]3C=CCc4cccc(c43)C2)cc1`, the inhibition was 11.3%. Work on `CCC1CCCCN1C(=S)Nc1ccc(S(=O)(=O)Nc2ncccn2)cc1` (stereo unspecified) yielded an inhibition of -1.16%. `CCCC/C(C)=N/NC(=O)NC1CCCCC1` gave an inhibition of 6.08%. `COc1ccc(CCN=C2SCC(=O)N2C)cc1OC` was tested, and the inhibition was 10.4%. `Cc1ccc(S(=O)(=O)CCC(=O)OCc2ccccc2)cc1` gave an inhibition of 3.4%. With `CCCc1cc(=O)[nH]c(SCC(=O)Nc2ccc(C(=O)Nc3ccccc3OC)cc2)n1` the inhibition was 10.3%. In the case of `O=C(COC(=O)[C@H](Cc1ccccc1)NC(=O)c1cccs1)Nc1cc(F)ccc1F`, the inhibition is reported as 31.4% (active). Molecule `COC(=O)c1c(NC(=O)CCN2CCOCC2)sc2c1CCCC2` has an inhibition of -12.7%. In the case of `O=C(NCC1CCN(Cc2ccccc2Cl)CC1)Nc1cccc(Cl)c1`, the inhibition is reported as 29.6% (active). `CCOC(=O)c1c(C(C#N)C#N)cc(C)nc1C` gave an inhibition of 1.49%. In the case of `CCOc1ccc(S(=O)(=O)NCc2ccc3c(c2)OCO3)cc1C`, the inhibition is reported as 3.78%. Molecule `CCC(=O)Nc1ccc(S(=O)(=O)NCC2CCCO2)cc1` (stereo unspecified) has an inhibition of 6.76%. `S=C(NC1CCCCC1)NN1CCOCC1` was tested, and the inhibition was 7.17%. `O=C(NNS(=O)(=O)c1c(F)cc(F)c(Cl)c1F)C12CC3CC(CC(C3)C1)C2` showed an inhibition of -0.65%. `O=C1c2ccccc2S(=O)(=O)c2cc(N3CCN(c4ccccn4)CC3)ccc21` showed an inhibition of 11.1%. `Cc1c(Cl)cccc1NC(=O)[C@@]1(CC(=O)O)CC(/C=C/c2ccccc2)=NO1` was tested, and the inhibition was 38.9% (active). With `C=Cn1c(C(=O)O)ccc1-c1ccc(OC)cc1` the inhibition was 28.8% (active). In the case of `COc1ccccc1CC(=O)Nc1ccc(F)cc1F`, the inhibition is reported as 28.9% (active). `CNC(=O)C[C@H]1C(=O)N(c2ccc(OC)cc2)C[C@@H]1Cc1ccccc1` showed an inhibition of -3.72%.
